ChEMBL document CHEMBL3862000, “Tetrahydroindazole derivatives as potent and peripherally selective cannabinoid-1 (CB1) receptor inverse agonists” (Bioorg Med Chem Lett, 2016)

Key:
[1] = Drug uptake in C57bl/6j mouse plasma at 20 mg/kg, po measured at 2 hrs post dose by LC/MS analysis; assay type: ADME, organism-based
Method in brief: (§1)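 Male mice dosed orally. Plasma taken by retro-orbital bleed at 1 h and 2 h or 1 h and 4 h. Whole brain minus cerebellum removed at 2 h or 4 h, weighed wet, frozen, then homogenized in saline. Compound measured by LC/MS; LOQ 5 ng/ml. B/P ratio is brain over plasma concentration.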

Cannabinoid receptor 1 = Cannabinoid receptor 1 (Homo sapiens, UniProt P21554); assay: Inverse agonist activity at human cannabinoid receptor 1 expressed in HEK293 cells assessed as increase in forskolin-induced cAMP production preincubated with cells followed by forskolin stimulation measured after 30 mins in presence of D2-labeled cAMP and Eu3+-TBP-NHS cryptate by HTRF assay; assay type: functional, cell-based
Cannabinoid receptor 2 = Cannabinoid receptor 2 (Homo sapiens, UniProt P34972); assay: Inverse agonist activity at human cannabinoid receptor 2 expressed in HEK293 cells assessed as increase in forskolin-induced cAMP production preincubated with cells followed by forskolin stimulation measured after 30 mins in presence of D2-labeled cAMP and Eu3+-TBP-NHS cryptate by HTRF assay; assay type: functional, cell-based
[2] = Ratio of drug level in C57bl/6j mouse brain to plasma at 20 mg/kg, po; assay type: ADME, organism-based; details: read-out: BPR; method in brief: as §1
[3] = Drug uptake in C57bl/6j mouse brain without cerebellum at 20 mg/kg, po measured at 2 hrs post dose by LC/MS analysis; assay type: ADME, organism-based; details: for Drug uptake: in vivo, 2 h; method in brief: as §1
[4] = Drug uptake in C57bl/6j mouse plasma at 20 mg/kg, po measured at 4 hr post dose by LC/MS analysis; assay type: ADME, organism-based
Method in brief: (§2)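 Male C57bl/6j mice given a single oral dose of 20 mg/kg. Plasma drawn by retro-orbital bleed at 1 h and 4 h. Whole brain minus cerebellum taken at 4 h, wet-weighed, frozen, then homogenized in saline. Compound levels in plasma and brain measured by LC/MS (LOQ 5 ng/ml). Brain/plasma ratio taken from the two concentrations.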

[5] = Drug uptake in C57bl/6j mouse brain without cerebellum at 20 mg/kg, po measured at 4 hr post dose by LC/MS analysis; assay type: ADME, organism-based; details: in vivo; method in brief: as §2
Mus musculus [6] = assay: Antiobesity activity in diet-induced obese mouse model assessed as fasting plasma glucose AUC (0 to 120 mins) at 30 mg/kg, po qd for 3 weeks measured on day 19 post glucose challenge by OGTT (reference value: 29890.50 +/- 2516.45 mg/dL.min); assay type: functional, organism-based; design: dose 30 mg/kg, time < 2 hr
Rattus norvegicus = assay: Toxicity in Sprague-Dawley rat assessed as CNS-mediated behavior at 30 mg/kg, po by measuring stereotypic activity after 15 mins measured up to 2 hrs; assay type: organism-based; details: in vivo
Method in brief: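 Rats given vehicle (10% PEG400 and 10% solutol) or compound orally. Stereotypic activity recorded automatically from 15 min post-dose for a total of 2 h.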

[7] = Ratio of drug level in diet-induced obese mouse brain to plasma at 30 mg/kg, po qd for 3 weeks measured 2 hrs post last dose on day 23; assay type: ADME, organism-based; details: read-out: BPR
Method in brief: (§3)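 Dosing ran daily, oral, in 10% PEG400 + 10% solutol at 5 mL/kg, […], run alongside the efficacy study. Plasma and brain compound levels measured 2 h after the last dose; B/P ratio is brain over plasma concentration.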

[8] = Drug uptake in diet-induced obese mouse plasma at 30 mg/kg, po qd for 3 weeks measured 2 hrs post last dose on day 23; assay type: ADME, organism-based; method in brief: as §3
[9] = Drug uptake in diet-induced obese mouse brain at 30 mg/kg, po qd for 3 weeks measured 2 hrs post last dose on day 23; assay type: ADME, organism-based; details: in vivo; method in brief: as §3
Mus musculus [10] = assay: Toxicity in diet-induced obese mouse model assessed as effect on body weight at 30 mg/kg, po qd for 3 weeks measured on day 19 up to 120 mins post glucose challenge; assay type: organism-based; details: in vivo
Mus musculus [11] = assay: Toxicity in diet-induced obese mouse model assessed as effect on food intake at 30 mg/kg, po qd for 3 weeks measured on day 19 up to 120 mins post glucose challenge; assay type: organism-based; details: in vivo

Cannabinoid receptor 1, sequence (P21554 whole entry): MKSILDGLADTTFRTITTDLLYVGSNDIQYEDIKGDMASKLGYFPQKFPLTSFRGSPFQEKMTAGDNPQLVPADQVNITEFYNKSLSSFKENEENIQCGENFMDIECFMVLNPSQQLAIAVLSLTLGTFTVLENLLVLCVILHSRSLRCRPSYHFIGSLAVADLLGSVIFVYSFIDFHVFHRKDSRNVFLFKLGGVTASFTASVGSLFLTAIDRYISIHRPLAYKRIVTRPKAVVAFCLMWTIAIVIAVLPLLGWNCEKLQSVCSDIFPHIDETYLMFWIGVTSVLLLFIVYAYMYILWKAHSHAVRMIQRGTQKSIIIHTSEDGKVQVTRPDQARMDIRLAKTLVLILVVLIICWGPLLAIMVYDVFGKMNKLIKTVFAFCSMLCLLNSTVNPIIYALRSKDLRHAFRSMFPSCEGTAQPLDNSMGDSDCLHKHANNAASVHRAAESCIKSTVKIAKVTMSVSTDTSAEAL
Cannabinoid receptor 2, sequence (P34972 whole entry): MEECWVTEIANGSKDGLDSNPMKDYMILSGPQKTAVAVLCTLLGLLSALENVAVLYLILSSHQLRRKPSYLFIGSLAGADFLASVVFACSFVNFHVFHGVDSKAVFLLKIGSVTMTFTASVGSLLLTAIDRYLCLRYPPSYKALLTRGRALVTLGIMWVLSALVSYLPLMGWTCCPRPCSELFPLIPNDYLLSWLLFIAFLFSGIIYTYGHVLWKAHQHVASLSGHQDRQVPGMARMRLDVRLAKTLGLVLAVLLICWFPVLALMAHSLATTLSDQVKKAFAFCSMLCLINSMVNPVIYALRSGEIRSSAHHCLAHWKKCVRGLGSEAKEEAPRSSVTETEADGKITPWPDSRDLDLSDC

Row | SMILES | concentration at 2 h [1] [nM] | EC50 (Cannabinoid receptor 1) [nM] | EC50 (Cannabinoid receptor 2) [nM] | Kp [2] | Drug uptake [3] [nmol/g] | concentration at 4 h [4] [nM] | Drug uptake [5] [nmol/g] | concentration at 2 h ([3]; C57BL/6J, brain without cerebellum, read-out: Drug uptake) [ng/mL] | AUC (Mus musculus [6]) [ng·h/mL] | Activity (Rattus norvegicus) | Kp at 2 h [7] | concentration at 2 h [8] [nM] | Drug uptake [9] [nmol/g] | Activity (Mus musculus [10]) | Activity (Mus musculus [11])
1 | C[C@@H](NC(=O)c1nn(-c2ccc(Cl)cc2)c2c1CCC/C2=C\c1ccc(Cl)cn1)c1ccccn1 | 2930 | 22 | > 10000 | 0.65 | 1.91 | – | – | – | – | – | – | – | – | – | –
2 | C[C@@H](NC(=O)c1nn(-c2ccc(Cl)c(Cl)c2)c2c1CCCC/C2=C\c1ccc(Cl)cc1)c1ccccn1 | 2400 | 37 | > 10000 | 0.02 | 0.05 | – | – | – | – | – | – | – | – | – | –
3 | O=C(NC1CCN(c2ccccn2)CC1)c1nn(-c2ccc(Cl)cc2Cl)c2c1CCC/C2=C\c1ccc(F)cc1 | 1520 | 12 | > 11000 | 0.02 | 0.035 | – | – | – | – | – | – | – | – | – | –
4 | C[C@@H](NC(=O)c1nn(-c2ccc(Cl)c(Cl)c2)c2c1CCC/C2=C\c1ccc(Cl)s1)c1ccccn1 | – | 37 | > 10000 | 0.03 | – | 3180 | 0.1 | – | – | – | – | – | – | – | –
5 | O=C(NC1CCN(c2ccccn2)CC1)c1nn(-c2ccc(Cl)cc2Cl)c2c1CCCC/C2=C\c1ccc(F)cc1 | 2030 | 28 | > 10000 | 0.03 | 0.05 | – | – | – | – | – | – | – | – | – | –
6 | C[C@@H](NC(=O)c1nn(-c2ccc(Cl)cc2Cl)c2c1CCCC/C2=C\c1ccc(Cl)s1)c1ccccn1 | 3630 | 2 | 9410 | 0.15 | 0.56 | – | – | – | – | – | – | – | – | – | –
7 | C[C@@H](NC(=O)c1nn(-c2ccc(Cl)cc2Cl)c2c1CCCC/C2=C\c1ccc(Cl)cn1)c1ccccn1 | 380 | 4 | 560 | 0.48 | 0.16 | – | – | – | – | – | – | – | – | – | –
8 | C[C@@H](NC(=O)c1nn(-c2ccc(C(F)(F)F)cc2Cl)c2c1CCCC/C2=C\c1ccc(Cl)s1)c1ccccn1 | – | 8 | > 10000 | 0.28 | – | 640 | 0.17 | – | – | – | – | – | – | – | –
9 | O=C(NC1(c2ccccn2)CC1)c1nn(-c2ccc(C(F)(F)F)cc2Cl)c2c1CCC/C2=C\c1ccc(Cl)s1 | – | 11 | > 10000 | 0.14 | – | 4630 | 0.64 | – | – | – | – | – | – | – | –
10 | C[C@@H](NC(=O)c1nn(-c2ccc(Cl)cc2Cl)c2c1CCC/C2=C\c1ccc(F)cc1)c1ccccn1 | 1560 | 4 | > 10000 | 0.92 | 1.39 | – | – | – | – | – | – | – | – | – | –
11 | C[C@@H](NC(=O)c1nn(-c2ccc(Cl)cc2)c2c1CCCC/C2=C\c1ccc(F)cc1)c1ccccn1 | 2470 | 28 | > 10000 | 0.41 | 1.02 | – | – | – | – | – | – | – | – | – | –
12 | O=C(NC1(c2ccccn2)CC1)c1nn(-c2ccc(Cl)c(Cl)c2)c2c1CCCC/C2=C\c1ccc(F)cc1 | 2410 | 13 | 807 | 0.05 | 0.11 | – | – | – | – | – | – | – | – | – | –
13 | C[C@@H](NC(=O)c1nn(-c2ccc(Cl)cc2Cl)c2c1CCCC/C2=C\c1ccc(Cl)cc1)c1ccccn1 | 830 | 7 | 743 | 0.16 | 0.13 | – | – | – | – | – | – | – | – | – | –
14 | C[C@@H](NC(=O)c1nn(-c2ccc(Cl)cc2Cl)c2c1CCC/C2=C\c1ccc(Cl)cc1)c1ccccn1 | – | 30 | 854 | 0.2 | – | 1600 | 0.32 | – | – | – | – | – | – | – | –
15 | O=C(NC1(c2ccccn2)CC1)c1nn(-c2ccc(C(F)(F)F)cc2Cl)c2c1CCCC/C2=C\c1ccc(Cl)s1 | – | 8 | > 10000 | 0.24 | – | 1540 | 0.36 | – | – | – | – | – | – | – | –
16 | O=C(NC1(c2ccccn2)CC1)c1nn(-c2ccc(Cl)cc2)c2c1CCC/C2=C\c1ccc(Cl)cc1 | – | 7 | 1610 | 0.82 | – | 1610 | 1.28 | – | – | – | – | – | – | – | –
17 | C[C@@H](NC(=O)c1nn(-c2ccc(Cl)c(Cl)c2)c2c1CCCC/C2=C\c1ccc(C(F)(F)F)cc1)c1ccccn1 | 4760 | 56 | > 10000 | 0.01 | 0.05 | – | – | – | – | – | – | – | – | – | –
18 | C[C@@H](NC(=O)c1nn(-c2ccc(Cl)cc2Cl)c2c1CCCC/C2=C\c1ccc(F)cc1)c1ccccc1 | 1290 | 6 | 5590 | – | – | – | – | < 5 | – | – | – | – | – | – | –
19 | C[C@@H](NC(=O)c1nn(-c2ccc(Cl)c(Cl)c2)c2c1CCCC/C2=C\c1ccc(F)cc1)c1ccccn1 | 1620 | 35 | 2000 | 0.05 | 0.07 | – | – | – | 3.67e+06 | Non-Toxic | 0.037 | 6620 | 0.25 | Non-Toxic | Non-Toxic
20 | O=C(NC1CCN(c2ccccn2)CC1)c1nn(-c2ccc(Cl)cc2Cl)c2c1CCC/C2=C\c1ccc(Cl)cc1 | – | 34 | > 10000 | 0.09 | – | 450 | 0.04 | – | – | – | – | – | – | – | –
21 | C[C@@H](NC(=O)c1nn(-c2ccc(Cl)cc2Cl)c2c1CCC/C2=C\c1ccc(Cl)s1)c1ccccn1 | 2960 | 35 | 3820 | 0.08 | 0.24 | – | – | – | – | – | – | – | – | – | –
22 | C[C@@H](NC(=O)c1nn(-c2ccc(C(F)(F)F)cc2Cl)c2c1CCC/C2=C\c1ccc(Cl)s1)c1ccccn1 | – | 18 | > 10000 | 0.11 | – | 460 | 0.051 | – | – | – | – | – | – | – | –
23 | C[C@@H](NC(=O)c1nn(-c2ccc(Cl)cc2)c2c1CCC/C2=C\c1ccc(Cl)cc1)c1ccccn1 | 3720 | 127 | > 10000 | 0.26 | 0.97 | – | – | – | – | – | – | – | – | – | –
